Results reported in ChEMBL document CHEMBL1123090, “Inhibition of liver alcohol dehydrogenase and ethanol metabolism by 3-substituted thiolane 1-oxides” (J Med Chem, 1985).

Columns and labels:
Rattus norvegicus = species on record: Rattus norvegicus; experiment: The Kii was determined with varied concentrations of inhibitor and ethanol by determining blood alcohol concentration in rats; assay type: functional
How it was run: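 Fed male Sprague-Dawley rats (175–280 g) given inhibitor ip at 0–1.0 mmol/kg in saline, then 10 min later ethanol 19.6 mmol/kg ip. Tail blood ethanol measured over time by GC with tert-butyl alcohol internal standard. Initial elimination rate taken from tangent after 60-min absorption phase; Kii by nonlinear fit.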

[1] = Compound dose that causes 50% toxicity in mice was determined; assay type: organism-based; conditions: mouse, in vivo
How it was run: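 Fed male Swiss-Webster mice (16–20 g) given ip injections of sulfoxide solutions at 0.1–10 M (the concentration of the injected solution), at 0.1 mL/10 g body weight.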

[2] = In vitro inhibitory constant against rat liver alcohol dehydrogenase was determined
How it was run: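 Enzymes partially purified from liver (DEAE-cellulose, then AMP-agarose affinity), all steps 0–5 °C. Ethanol varied 0.4–2 mM, 0.5 mM NAD+, 83 mM potassium phosphate pH 7.3 with 40 mM KCl, 37 °C. At least three inhibitor levels; 32 initial velocities by A340. Kii from uncompetitive fit; one or two experiments.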

[3] = tested on: Alcohol dehydrogenase (Macaca mulatta); experiment: In vitro inhibitory constant against monkey liver alcohol dehydrogenase was determined; conditions: Cercopithecidae
[4] = biological target: Alcohol dehydrogenase (Equus caballus) (UniProt P00327+P00328); experiment: In vitro inhibitory constant against horse liver alcohol dehydrogenase was determined

[O-][S+]1CCCC1 [TETRAMETHYLENE SULFOXIDE] gave a Kii (Rattus norvegicus) of 340 µmol/kg, an LD50 [1] of 45000 µmol/kg and a Kii [2] of 130 µM. It also gave a Kii [3] of 1600 µM.

CCCCCCC1CC[S+]([O-])C1 (centres undefined) gave a Kii (Rattus norvegicus) of 65 µmol/kg, an LD50 [1] of 770 µmol/kg and a Kii [4] of 0.19 µM. The Kii [2] was 0.13 µM and the Kii [3] was 0.35 µM.

In the case of CCCCC1CC[S+]([O-])C1 (centres undefined), the Kii (Rattus norvegicus) was 11 µmol/kg, the LD50 [1] was 1400 µmol/kg and the Kii [4] was 0.63 µM. It also gave a Kii [2] of 1.1 µM and a Kii [3] of 2.3 µM.

Work on CC1CC[S+]([O-])C1 (centres undefined) yielded a Kii (Rattus norvegicus) of 64 µmol/kg, an LD50 [1] of 1300 µmol/kg and a Kii [4] of 7.5 µM. It also gave a Kii [2] of 19 µM and a Kii [3] of 460 µM.

Compound [O-][S+]1CCC(c2ccccc2)C1 (centres undefined) has a Kii (Rattus norvegicus) of 87 µmol/kg, an LD50 [1] of 4000 µmol/kg and a Kii [4] of 0.36 µM. For the same compound, the Kii [2] was 1.1 µM and the Kii [3] was 1.5 µM.
